Peptide text beside a SMILES is read from it.
Key:
Rattus norvegicus [1] = species: Rattus norvegicus; test: (§1) Compound was evaluated for its glycogenolytic activity in normal male rats and the plasma glucose level was determined at 1 ug/100 g of body weight; format: functional, organism-based
Procedure, shortened: (§2)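 Groups of five, anesthetized with sodium pentobarbital (6–7 mg/100 g), given peptide in saline s.c. (0.5 mL) 30 min later. Jugular blood was drawn at 15 min into EDTA, and plasma glucose was measured by glucose oxidase. Mean ± SD, n = 5.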

Rattus norvegicus [2] = species: Rattus norvegicus; test: Compound was evaluated for its glycogenolytic activity in normal male rats and the plasma glucose level was determined at 2 ug/100 g of body weight; format: functional, organism-based; procedure, shortened: as §2
Rattus norvegicus [3] = species: Rattus norvegicus; test: Potency of glycogenolytic activity was reported by four point assay; format: functional
Rattus norvegicus [4] = species: Rattus norvegicus; test: Compound was evaluated for its glycogenolytic activity in normal male rats and the plasma glucose level was determined at 4 ug/100 g of body weight; format: functional, organism-based
Procedure, shortened: as §2, with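 “Male Charles River CD rats (175–350 g), fed and kept at 24 ± 2 °C under a 0500–1900 h light cycle for at least 1 week. Groups” for “Groups”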

Rattus norvegicus [5] = species: Rattus norvegicus; test: Compound was evaluated for its glycogenolytic activity in normal male rats and the plasma glucose level was determined at 6 ug/100 g of body weight; format: functional, organism-based
Procedure, shortened: as §2, with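 “Male Charles River CD rats (175–350 g), fed and kept at 24 ± 2 °C under a 0500–1900 h light cycle for at least 1 week. Groups” for “Groups”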

Rattus norvegicus [6] = species: Rattus norvegicus; test: Compound was evaluated for its glycogenolytic activity in normal male rats and the plasma glucose level was determined at 12 ug/100 g of body weight; format: functional, organism-based
Procedure, shortened: as §2, with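 “Male Charles River CD rats (175–350 g), fed and kept at 24 ± 2 °C under a 0500–1900 h light cycle for at least 1 week. Groups” for “Groups”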

Rattus norvegicus [7] = species: Rattus norvegicus; test: potency of glycogenolytic activity was reported by four point assay.; format: functional, organism-based
Rattus norvegicus [8] = species: Rattus norvegicus; test: Compound was evaluated for its glycogenolytic activity in normal male rats and the plasma glucose level was determined at 0.5 ug/100 g of body weight; format: functional, organism-based
Rattus norvegicus [9] = species: Rattus norvegicus; test: as §1; format: functional, organism-based; remark: listed apart in the source
Procedure, shortened: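 Male Charles River CD rats (175–350 g), fed, anesthetized with sodium pentobarbital (6–7 mg/100 g), dosed subcutaneously 30 min later with peptide in saline (0.5 mL, gelatin-coated syringes), groups of five. Jugular blood drawn exactly 15 min post-injection into EDTA, and plasma glucose measured by glucose oxidase. Values are mean ± SD, n = 5.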

| Compound | Plasma glucose (Rattus norvegicus [1]) [mg 100ml-1] | Plasma glucose (Rattus norvegicus [2]) [mg 100ml-1] | Potency (Rattus norvegicus [3]) [%] | Plasma glucose (Rattus norvegicus [4]) [mg 100ml-1] | Plasma glucose (Rattus norvegicus [5]) [mg 100ml-1] | Plasma glucose (Rattus norvegicus [6]) [mg 100ml-1] | Potency (Rattus norvegicus [7]) [%] | Plasma glucose (Rattus norvegicus [8]) | Plasma glucose (Rattus norvegicus [9]) |
| --- | --- | --- | --- | --- | --- | --- | --- | --- | --- |
| CSCC[C@H](NC(=O)[C@H](CC(C)C)NC(=O)[C@H](Cc1c[nH]c2ccccc12)NC(=O)[C@H](CCC(N)=O)NC(=O)[C@@H](NC(=O)[C@H](Cc1ccccc1)NC(=O)[C@H](CC(=O)O)NC(=O)[C@H](CCC(N)=O)NC(=O)[C@H](C)NC(=O)[C@H](CCCN=C(N)N)NC(=O)[C@H](CCCN=C(N)N)NC(=O)[C@H](CO)NC(=O)[C@H](CC(=O)O)NC(=O)[C@H](CC(C)C)NC(=O)[C@H](Cc1ccc(O)cc1)NC(=O)[C@H](CCCN=C(N)N)NC(=O)[C@H](CO)NC(=O)[C@H](Cc1ccc(O)cc1)NC(=O)[C@H](CC(=O)O)NC(=O)[C@H](CO)NC(=O)[C@@H](NC(=O)[C@H](Cc1ccccc1)NC(=O)[C@@H](NC(=O)[C@@H](C)NC(=O)[C@H](CCC(N)=O)NC(=O)[C@H](CO)NC(=O)[C@@H](N)Cc1c[nH]cn1)[C@@H](C)O)[C@@H](C)O)C(C)C)C(=O)N[C@@H](CC(N)=O)C(=O)N[C@H](C(=O)O)[C@@H](C)O | 174 | 198 | 44 |  |  |  |  |  |  |
| CSCC[C@H](NC(=O)[C@H](CC(C)C)NC(=O)[C@H](Cc1c[nH]c2ccccc12)NC(=O)[C@H](CCC(N)=O)NC(=O)[C@@H](NC(=O)[C@H](Cc1ccccc1)NC(=O)[C@H](CC(=O)O)NC(=O)[C@H](CCC(N)=O)NC(=O)[C@H](C)NC(=O)[C@H](CCCN=C(N)N)NC(=O)[C@H](CCCN=C(N)N)NC(=O)[C@H](CO)NC(=O)[C@H](CC(=O)O)NC(=O)[C@H](CC(C)C)NC(=O)[C@H](Cc1ccc(O)cc1)NC(=O)[C@H](CCCN=C(N)N)NC(=O)[C@H](CO)NC(=O)[C@H](Cc1ccc(O)cc1)NC(=O)[C@H](CC(=O)O)NC(=O)[C@H](CO)NC(=O)[C@@H](NC(=O)[C@H](Cc1ccccc1)NC(=O)[C@@H](NC(=O)[C@@H](C)NC(=O)[C@H](CCC(N)=O)NC(=O)[C@H](CO)NC(=O)[C@H](N)Cc1ccc(Cl)cc1)[C@@H](C)O)[C@@H](C)O)C(C)C)C(=O)N[C@@H](CC(N)=O)C(=O)N[C@H](C(=O)O)[C@@H](C)O |  | 158 | 9 | 176 |  |  |  |  |  |
| CSCC[C@H](NC(=O)[C@H](CC(C)C)NC(=O)[C@H](Cc1c[nH]c2ccccc12)NC(=O)[C@H](CCC(N)=O)NC(=O)[C@@H](NC(=O)[C@H](Cc1ccccc1)NC(=O)[C@H](CC(=O)O)NC(=O)[C@H](CCC(N)=O)NC(=O)[C@H](C)NC(=O)[C@H](CCCN=C(N)N)NC(=O)[C@H](CCCN=C(N)N)NC(=O)[C@H](CO)NC(=O)[C@H](CC(=O)O)NC(=O)[C@H](CC(C)C)NC(=O)[C@H](Cc1ccc(O)cc1)NC(=O)[C@H](CCCN=C(N)N)NC(=O)[C@H](CO)NC(=O)[C@H](Cc1ccc(O)cc1)NC(=O)[C@H](CC(=O)O)NC(=O)[C@H](CO)NC(=O)[C@@H](NC(=O)[C@H](Cc1ccccc1)NC(=O)[C@@H](NC(=O)CNC(=O)[C@H](CCC(N)=O)NC(=O)[C@H](CO)NC(=O)[C@@H](N)Cc1ccccc1)[C@@H](C)O)[C@@H](C)O)C(C)C)C(=O)N[C@@H](CC(N)=O)C(=O)N[C@H](C(=O)O)[C@@H](C)O (H-FSQGTFTSDYSRYLDSRRAQDFVQWLMNT-OH) | 161 | 183 | 31 |  |  |  |  |  |  |
| CSCC[C@H](NC(=O)[C@H](CC(C)C)NC(=O)[C@H](Cc1c[nH]c2ccccc12)NC(=O)[C@H](CCC(N)=O)NC(=O)[C@@H](NC(=O)[C@H](Cc1ccccc1)NC(=O)[C@H](CC(=O)O)NC(=O)[C@H](CCC(N)=O)NC(=O)[C@H](C)NC(=O)[C@H](CCCN=C(N)N)NC(=O)[C@H](CCCN=C(N)N)NC(=O)[C@H](CO)NC(=O)[C@H](CC(=O)O)NC(=O)[C@H](CC(C)C)NC(=O)[C@H](Cc1ccc(O)cc1)NC(=O)[C@H](CCCN=C(N)N)NC(=O)[C@H](CO)NC(=O)[C@H](Cc1ccc(O)cc1)NC(=O)[C@H](CC(=O)O)NC(=O)[C@H](CO)NC(=O)[C@@H](NC(=O)[C@H](Cc1ccccc1)NC(=O)[C@@H](NC(=O)CNC(=O)[C@H](CCC(N)=O)NC(=O)[C@@H](N)CO)[C@@H](C)O)[C@@H](C)O)C(C)C)C(=O)N[C@@H](CC(N)=O)C(=O)N[C@H](C(=O)O)[C@@H](C)O (H-SQGTFTSDYSRYLDSRRAQDFVQWLMNT-OH) |  |  | 4 |  | 165 | 186 |  |  |  |
| GLUCAGON |  |  | 100 |  |  |  | 100 | 186 mg 100ml-1 [middle of 4 runs] | 213 mg 100ml-1 [middle of 5 runs] |

Source: ChEMBL document CHEMBL1122584 (1984)
